Data published in ChEMBL document CHEMBL3352265, “Potentially bioactive organotin(IV) compounds: synthesis, characterization, in vitro bioactivities and interaction with SS-DNA” (Eur J Med Chem, 2014).
≈ marks a conversion by molar mass, not a printed value. Calls of active or inactive are those of the source. The rule behind the calls is not given here.

What was measured:
Artemia salina = assay: Cytotoxicity in brine shrimp assessed as mortality after 24 hrs; type: functional
Escherichia coli [1] = assay: Antibacterial activity against Escherichia coli ATCC 15224 at 40 mg/mL after 24 hrs by disc diffusion method; type: functional; conditions: for zone of inhibition at 40000 µg/mL: ATCC 15224, 24 h, read-out: DIZ
Summary of the method: (§1)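 Disc diffusion. Strains grown in nutrient broth at 37 °C for 24 h. 1% culture (about 10^6 CFU/mL) mixed into nutrient agar at 45 °C and poured. 4 mm paper discs received compound at 40 mg/mL stock in DMSO; final concentrations tested were […]. DMSO served as negative control, roxithromycin and cefixime as positive controls. Triplicate plates incubated at 37 °C for 24 h. Complete-inhibition zone diameter (mm) recorded as the mean of 3.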

Staphylococcus aureus [2] = assay: Antibacterial activity against Staphylococcus aureus ATCC 6538 at 40 mg/mL after 24 hrs by disc diffusion method; type: functional; conditions: for zone of inhibition at 40000 µg/mL: ATCC 6538, 24 h, read-out: DIZ; summary of the method: as §1
Klebsiella aerogenes [3] = assay: Antibacterial activity against Enterobacter aerogenes ATCC 13048 at 40 mg/mL after 24 hrs by disc diffusion method; type: functional; conditions: for zone of inhibition at 40000 µg/mL: ATCC 13048, 24 h, read-out: DIZ; summary of the method: as §1
Salmonella typhimurium [4] = assay: Antibacterial activity against Salmonella typhimurium ATCC 14028 at 40 mg/mL after 24 hrs by disc diffusion method; type: functional; conditions: for inhibition zone (IZ): Salmonella enterica subsp. enterica serovar Typhimurium; for zone of inhibition at 40000 µg/mL: Salmonella enterica, ATCC 14028, 24 h, read-out: DIZ; summary of the method: as §1
[5] = test system: Bordetella bronchiseptica; assay: Antibacterial activity against Bordetella bronchiseptica ATCC 4617 at 40 mg/mL after 24 hrs by disc diffusion method; type: functional; conditions: for zone of inhibition at 40000 µg/mL: ATCC 4617, 24 h, read-out: DIZ; summary of the method: as §1
Bacillus spizizenii [6] = assay: Antibacterial activity against Bacillus subtilis ATCC 6633 at 40 mg/mL after 24 hrs by disc diffusion method; type: functional; conditions: for zone of inhibition at 40000 µg/mL: ATCC 6633, 24 h, read-out: DIZ; summary of the method: as §1
Escherichia coli [7] = assay: Antibacterial activity against Escherichia coli ATCC 15224 after 18 hrs by microdilution method; type: functional
Summary of the method: (§2)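 Broth microdilution. Twofold dilutions in culture broth at […]. Each well inoculated with bacterial suspension (10^8 CFU/mL, about 10^5 CFU/well). Sterility control and growth control (broth plus DMSO) included. Incubated at 36 °C for 18 h, in triplicate. MIC taken as the lowest concentration inhibiting growth, given in micrograms per mL.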

Staphylococcus aureus [8] = assay: Antibacterial activity against Staphylococcus aureus ATCC 6538 after 18 hrs by microdilution method; type: functional; summary of the method: as §2
Klebsiella aerogenes [9] = assay: Antibacterial activity against Enterobacter aerogenes ATCC 13048 after 18 hrs by microdilution method; type: functional, organism-based; summary of the method: as §2
[10] = test system: Bordetella bronchiseptica; assay: Antibacterial activity against Bordetella bronchiseptica ATCC 4617 after 18 hrs by microdilution method; type: functional; summary of the method: as §2
Bacillus spizizenii [11] = assay: Antibacterial activity against Bacillus subtilis ATCC 6633 after 18 hrs by microdilution method; type: functional; summary of the method: as §2
Aspergillus niger [12] = assay: Antifungal activity against Aspergillus niger FCBP 0198 at 40 mg/mL after 7 days by disc diffusion method; type: functional
Summary of the method: (§3)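 Disc diffusion on SDA. Fungi cultured at 28 °C for 24 h. 4 mm discs received compound at 40 mg/mL stock in DMSO. DMSO served as negative control, terbinafine as positive control. Plates incubated at 28 °C for 7 days. Growth diameter (mm) measured and inhibition calculated against the negative control. MIC taken as the lowest concentration with no growth.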

Aspergillus fumigatus = assay: Antifungal activity against Aspergillus fumigatus FCBP 66 at 40 mg/mL after 7 days by disc diffusion method; type: functional; summary of the method: as §3
Aspergillus flavus = assay: Antifungal activity against Aspergillus flavus FCBP 0064 at 40 mg/mL after 7 days by disc diffusion method; type: functional; summary of the method: as §3
Mucor = assay: Antifungal activity against Mucor FCBP 0400 at 40 mg/mL after 7 days by disc diffusion method; type: functional; summary of the method: as §3
Aspergillus niger [13] = assay: Antifungal activity against Aspergillus niger FCBP 0198 after 7 days by disc diffusion method; type: functional, organism-based; summary of the method: as §3
[14] = test system: Agrobacterium tumefaciens; assay: Antitumor activity against Agrobacterium tumefaciens -induced tumor at 1000 ug/ml after 21 days by potato disc bioassay technique; type: functional
Summary of the method: (§4)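 Potato disc assay with 48 h culture of A. tumefaciens At-10. Inoculum contained compound at […]. Red-skinned potatoes sterilized in 0.1% HgCl2; 8 mm × 4 mm discs placed ten per 1.5% agar plate, […] each. Incubated at 28 °C in the dark for 21 days, in triplicate. Discs stained with Lugol's and tumors counted. Percent inhibition calculated against the negative control.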

[15] = test system: Agrobacterium tumefaciens; assay: Antitumor activity against Agrobacterium tumefaciens -induced tumor at 100 ug/ml after 21 days by potato disc bioassay technique; type: functional; summary of the method: as §4
[16] = test system: Agrobacterium tumefaciens; assay: Antitumor activity against Agrobacterium tumefaciens -induced tumor at 10 ug/ml after 21 days by potato disc bioassay technique; type: functional; summary of the method: as §4
Escherichia coli [17] = assay: Induction of Escherichia coli pBR322 DNA damage assessed as open circular form at 1000 ug/ml after 60 mins by gel electrophoresis
Escherichia coli [18] = assay: Induction of Escherichia coli pBR322 DNA damage assessed as open circular form at 100 ug/ml after 60 mins by gel electrophoresis
Escherichia coli [19] = assay: Induction of Escherichia coli pBR322 DNA damage assessed as open circular form at 10 ug/ml after 60 mins by gel electrophoresis
Escherichia coli [20] = assay: Induction of Escherichia coli pBR322 DNA damage assessed as open circular form at 1 ug/ml after 60 mins by gel electrophoresis
Salmonella typhimurium [21] = assay: Antibacterial activity against Salmonella typhimurium ATCC 14028 after 18 hrs by microdilution method; type: functional; conditions: Salmonella enterica subsp. enterica serovar Typhimurium; summary of the method: as §2

| Molecule | inhibition zone (IZ) (Escherichia coli [1]) | inhibition zone (IZ) (Staphylococcus aureus [2]) | inhibition zone (IZ) (Klebsiella aerogenes [3]) | inhibition zone (IZ) (Salmonella typhimurium [4]) | inhibition zone (IZ) [5] | inhibition zone (IZ) (Bacillus spizizenii [6]) | MIC (Escherichia coli [7]) | MIC (Bacillus spizizenii [11]) | inhibition zone (IZ) (Aspergillus niger [12]) | inhibition zone (IZ) (Aspergillus fumigatus) | inhibition zone (IZ) (Aspergillus flavus) | inhibition zone (IZ) (Mucor) | LD50 (Artemia salina) | Activity [14] | Activity [15] | Activity [16] | other results |
| --- | --- | --- | --- | --- | --- | --- | --- | --- | --- | --- | --- | --- | --- | --- | --- | --- | --- |
| COc1cccc2c1C(=O)c1c(O)c3c(c(O)c1C2=O)C[C@@](O)(C(=O)CO)C[C@@H]3O[C@H]1C[C@H](N)[C@H](O)[C@H](C)O1 [DOXORUBICIN] |  |  |  |  |  |  |  |  |  |  |  |  |  |  |  |  | LC50 (Artemia salina; read-out: LD50 (the source's name)): 0.434 µg/mL (≈ 0.798 µM) |
| Dibenzylstannanediyl bis[4-(2-methoxyphenylamino)-4-oxobutanoate] | 16 mm | 20 mm | 14 mm | 0 mm | 19 mm | 11 mm | 50 µg/mL | 200 µg/mL | 11 mm | 0 mm | 0 mm | 0 mm | 1.1 µg/mL | 87.1% | 52% | 19.3% | MIC (Staphylococcus aureus [8]): 100 µg/mL; MIC (Klebsiella aerogenes [9]): 150 µg/mL; MIC [10]: 50 µg/mL; MIC (Aspergillus niger [13]): 200 µg/mL; Activity (Escherichia coli [17]): Active; Activity (Escherichia coli [18]): Active; Activity (Escherichia coli [19]): Active; Activity (Escherichia coli [20]): Active |
| CC[C@]1(O)C[C@H]2CN(CCc3c([nH]c4ccccc34)[C@@](C(=O)OC)(c3cc4c(cc3OC)N(C=O)[C@H]3[C@@](O)(C(=O)OC)[C@H](OC(C)=O)[C@]5(CC)C=CCN6CC[C@]43[C@@H]65)C2)C1 [VINCRISTINE] |  |  |  |  |  |  |  |  |  |  |  |  |  | 100% | 100% | 100% |  |
| C=CC1=C(C(=O)O)N2C(=O)[C@@H](NC(=O)/C(=N\OCC(=O)O)c3csc(N)n3)[C@H]2SC1 [CEFIXIME] |  |  |  |  |  |  |  |  |  |  |  |  |  |  |  |  | zone of inhibition at 40000 µg/mL (Escherichia coli [1]): 24 mm; zone of inhibition at 40000 µg/mL (Staphylococcus aureus [2]): 26 mm; zone of inhibition at 40000 µg/mL (Klebsiella aerogenes [3]): 10 mm; zone of inhibition at 40000 µg/mL (Salmonella typhimurium [4]): 26 mm; zone of inhibition at 40000 µg/mL [5]: 13 mm; zone of inhibition at 40000 µg/mL (Bacillus spizizenii [6]): 25 mm |
| Dioctylstannanediyl bis(4-(2-methoxyphenylamino)-4-oxobutanoate) | 10 mm | 0 mm | 0 mm | 12 mm | 11 mm | 9 mm | 200 µg/mL | 200 µg/mL | 0 mm | 0 mm | 0 mm | 0 mm | 0.499 µg/mL | 65.5% | 44.9% | 31.2% | MIC (Salmonella typhimurium [21]): 150 µg/mL |
| CN(C/C=C/C#CC(C)(C)C)Cc1cccc2ccccc12 [TERBINAFINE] |  |  |  |  |  |  |  |  |  |  |  |  |  |  |  |  | zone of inhibition at 40000 µg/mL (Aspergillus niger [12]; FCBP 0198, 168 h, read-out: DIZ): 35 mm; zone of inhibition at 40000 µg/mL (Aspergillus fumigatus; FCBP 66, 168 h, read-out: DIZ): 35 mm; zone of inhibition at 40000 µg/mL (Aspergillus flavus; FCBP 0064, 168 h, read-out: DIZ): 35 mm; zone of inhibition at 40000 µg/mL (Mucor; FCBP 0400, 168 h, read-out: DIZ): 32 mm |
| CC[C@H]1OC(=O)[C@H](C)[C@@H](O[C@H]2C[C@@](C)(OC)[C@@H](O)[C@H](C)O2)[C@H](C)[C@@H](O[C@@H]2O[C@H](C)C[C@H](N(C)C)[C@H]2O)[C@](C)(O)C[C@@H](C)/C(=N\OCOCCOC)[C@H](C)[C@@H](O)[C@]1(C)O [ROXITHROMYCIN] |  |  |  |  |  |  |  |  |  |  |  |  |  |  |  |  | zone of inhibition at 40000 µg/mL (Escherichia coli [1]): 14 mm; zone of inhibition at 40000 µg/mL (Staphylococcus aureus [2]): 14 mm; zone of inhibition at 40000 µg/mL (Klebsiella aerogenes [3]): 12 mm; zone of inhibition at 40000 µg/mL (Salmonella typhimurium [4]): 16 mm; zone of inhibition at 40000 µg/mL [5]: 19 mm; zone of inhibition at 40000 µg/mL (Bacillus spizizenii [6]): 10 mm |
| Dimethylstannanediyl bis(4-(2-methoxyphenylamino)-4-oxobutanoate) | 16 mm | 17 mm | 21 mm | 16 mm | 19 mm | 18 mm | 50 µg/mL | 100 µg/mL | 15 mm | 0 mm | 0 mm | 0 mm | 2.89 µg/mL | 91.4% | 62.9% | 43.2% | MIC (Staphylococcus aureus [8]): 100 µg/mL; MIC (Klebsiella aerogenes [9]): 100 µg/mL; MIC (Salmonella typhimurium [21]): 150 µg/mL; MIC [10]: 50 µg/mL; MIC (Aspergillus niger [13]): 200 µg/mL; Activity (Escherichia coli [17]): Active; Activity (Escherichia coli [18]): Active; Activity (Escherichia coli [19]): Active; Activity (Escherichia coli [20]): Active |
